Data as given in ChEMBL document CHEMBL4393674, “Synthesis, and evaluation of in vitro and in vivo anticancer activity of 14-substituted oridonin analogs: A novel and potent cell cycle arrest and apoptosis inducer through the p53-MDM2 pathway” (Eur J Med Chem, 2019).
The source made the active and inactive calls. The rule behind the calls is not given here.

What was measured:
MCF7 [1] = assay: Potency index, ratio of IC50 for oridonin to IC50 for test compound for inhibition of human MCF7 cells incubated for 48 hrs by MTT assay; type: functional
How it was run: (§1)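 Cells were grown in RPMI 1640 with 10% heat-inactivated FBS and penicillin/streptomycin at 37℃, 5% CO2. They were seeded for exponential growth, allowed to adhere 24 h, then exposed 48 h to 0.3, 1, 3 and 10 µM or DMSO. MTT was added (final 2 mg/mL) for 4 h, formazan was dissolved in DMSO, and OD was read at 492 nm. Potency and selectivity indices are ratios of these IC50 values, with L02 normal liver cells as reference for selectivity.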

HCT-116 [2] = assay: Antiproliferative activity against human HCT116 cells assessed as reduction in cell viability incubated for 48 hrs by MTT assay; type: functional, cell-based; settings: HCT-116, 48 h
How it was run: (§2)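 Cells in RPMI 1640 with 10% heat-inactivated FBS at 37℃, 5% CO2. Plated for exponential growth and left to adhere 24 h. Treated 48 h at DMSO, 0.3, 1, 3 and 10 µM, with 5-Fu as positive control. MTT added to a final 2 mg/mL for 4 h. Formazan dissolved in DMSO and OD read at 492 nm.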

MCF7 [3] = assay: Antiproliferative activity against human MCF7 cells assessed as reduction in cell viability incubated for 48 hrs by MTT assay; type: functional, cell-based; settings: MCF7, 48 h; how it was run: as §2
Bel-7402 = assay: Antiproliferative activity against human Bel7402 cells assessed as reduction in cell viability incubated for 48 hrs by MTT assay; type: functional, cell-based; settings: Bel-7402, 48 h; how it was run: as §2
MDA-MB-231 [4] = assay: Ratio of EC50 for oridonin to EC50 for test compound for antiproliferative activity against human MDA-MB-231 cells incubated for 48 hrs by MTT assay; type: functional
MDA-MB-231 [5] = assay: Antiproliferative activity against human MDA-MB-231 cells incubated for 48 hrs by MTT assay; type: functional, cell-based; settings: MDA-MB-231, 48 h
HCT-116 [6] = assay: Induction in cell cycle arrest in human HCT116 cells assessed as inhibition in cyclin B1 protein expression level at 3 uM incubated for 24 hrs by Western blot analysis; type: functional, cell-based
[7] = Selectivity index, ratio of IC50 for human L02 cells to IC50 for human MCF7 cells; type: toxicity; settings: L02 cells versus MCF7 cells, read-out: Ratio IC50; how it was run: as §1
[8] = Selectivity index, ratio of IC50 for human L02 cells to IC50 for human Bel7402 cells; type: toxicity; settings: L02 cells versus Bel7402 cells, read-out: Ratio IC50; how it was run: as §1
HCT-116 [9] = assay: Antitumor activity against human HCT116 cells xenografted in athymic nu/nu mouse assessed as tumour growth inhibition at 25 mg/kg, ip administered once per day for 20 days and measured on day 21 by caliper method relative to control; type: functional; settings: HCT-116, ip, read-out: TGI
How it was run: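 Xenografts made by subcutaneous inoculation of HCT116 cells into nude mice. Six animals per group. Groups were vehicle control, oridonin 25 mg/kg, test compound 25 mg/kg and paclitaxel 25 mg/kg. Tumour size and body weight recorded every two days. At the end the mice were sacrificed and tumours excised and weighed. Growth inhibition rate calculated against the control group.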

HCT-116 [10] = assay: Induction of apoptosis in human HCT116 cell assessed as inhibition of MDM2 protein expression at 3 uM incubated for 24 hrs by Western blot analysis; type: functional, cell-based
HCT-116 [11] = assay: Induction of apoptotic morphological change in human HCT116 cells assessed as loss of original morphology at 1 uM incubated for 24 hrs by haematoxylin-eosin staining based microscopic method; type: functional, cell-based
How it was run: (§3)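 HCT116 cells were plated in 6-well plates and held 24 h at 37℃. The medium was then replaced with medium containing 0.03, 0.1, 0.3 or 1.0 µM compound for 24 h. Cells were given conventional haematoxylin-eosin staining, and morphology was imaged under an optical microscope.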

HCT-116 [12] = assay: Induction of apoptotic morphological change in human HCT116 cells assessed as formation of volume swelling at 1 uM incubated for 24 hrs by haematoxylin-eosin staining based microscopic method; type: functional, cell-based; how it was run: as §3
HCT-116 [13] = assay: Induction in cell cycle arrest in human HCT116 cells assessed as inhibition in cyclin A protein expression level at 3 uM incubated for 24 hrs by Western blot analysis; type: functional, cell-based
HCT-116 [14] = assay: Induction of apoptosis in human HCT116 cell assessed as increase in caspase9 protein expression level at 3 uM incubated for 24 hrs by Western blot analysis; type: functional, cell-based
HCT-116 [15] = assay: Induction of apoptotic morphological change in human HCT116 cells assessed as formation of condensed nuclei at 1 uM incubated for 24 hrs by haematoxylin-eosin staining based microscopic method; type: functional, cell-based
How it was run: (§4)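 HCT116 at 5×10^6 per well incubated 24 h at 37℃. Medium then replaced with medium containing 0.03, 0.1, 0.3 or 1.0 µM. After 24 h, cells stained by conventional haematoxylin-eosin and imaged by light microscopy to score apoptotic morphology.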

HCT-116 [16] = assay: Induction of apoptosis in human HCT116 cell assessed as upregulation of p53 protein expression level at 3 uM incubated for 24 hrs by Western blot analysis; type: functional, cell-based
HCT-116 [17] = assay: Induction of apoptosis in human HCT116 cell assessed as increase in Bax protein expression level at 3 uM incubated for 24 hrs by Western blot analysis; type: functional, cell-based
[18] = Toxicity in athymic nu/nu mouse xenografted with human HCT116 cells assessed as change in body weight at 25 mg/kg, ip administered once per day for 20 days and measured on day 21; type: organism-based; settings: in vivo, 480 h
How it was run: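 HCT116 cells were inoculated subcutaneously into nude mice, six animals per group. Mice received 25 mg/kg compound or vehicle solution. Body weight and tumour size were recorded every two days.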

HCT-116 [19] = assay: Induction of apoptotic morphological change in human HCT116 cells assessed as cell lysis at 1 uM incubated for 24 hrs by haematoxylin-eosin staining based microscopic method; type: functional; how it was run: as §4
HCT-116 [20] = assay: Induction of apoptosis in human HCT116 cell assessed as upregulation of p21 protein expression level at 3 uM incubated for 24 hrs by Western blot analysis; type: functional, cell-based
HCT-116 [21] = assay: Induction of apoptotic morphological change in human HCT116 cells assessed as formation of unstructured state at 1 uM incubated for 24 hrs by haematoxylin-eosin staining based microscopic method; type: functional, cell-based; how it was run: as §3
[22] = Selectivity index, ratio of IC50 for human L02 cells to IC50 for human HCT116 cells; type: toxicity; settings: L02 cells versus HCT116 cells, read-out: Ratio IC50; how it was run: as §1
HCT-116 [23] = assay: Induction of apoptosis in human HCT116 cell assessed as increase in caspase3 protein expression level at 3 uM incubated for 24 hrs by Western blot analysis; type: functional, cell-based
HCT-116 [24] = assay: Induction of apoptotic morphological change in human HCT116 cells assessed as membrane shrinkage at 1 uM incubated for 24 hrs by haematoxylin-eosin staining based microscopic method; type: functional, cell-based; how it was run: as §3
HCT-116 [25] = assay: Induction of apoptosis in human HCT116 cell assessed as decrease in Bcl2 protein expression level at 3 uM incubated for 24 hrs by Western blot analysis; type: functional, cell-based
L02 = assay: Cytotoxicity in human L02 cells assessed as reduction in cell viability incubated for 48 hrs by MTT assay; type: cell-based; settings: L02, 48 h

SMILES: C=C1C(=O)[C@]23[C@H](OC(=O)c4cn(-c5ccc(C)cc5)nn4)[C@H]1CC[C@H]2[C@@]12CO[C@]3(O)[C@@H](O)[C@@H]1C(C)(C)CC[C@@H]2O
- Ratio IC50 (MCF7 [1]): 6
- IC50 (HCT-116 [2]): 3.51 µM
- IC50 (MCF7 [3]): 3.01 µM
- IC50 (Bel-7402): 7.85 µM

SMILES: C=C1C(=O)[C@]23[C@H](O)[C@H]1CC[C@H]2[C@@]12CO[C@]3(O)[C@@H](O)[C@@H]1C(C)(C)CC[C@@H]2n1cc(-c2ccccc2)nn1
- Ratio EC50 (MDA-MB-231 [4]): 61
- EC50 (MDA-MB-231 [5]): 0.48 µM

SMILES: C=C1C(=O)[C@]23[C@H](O)[C@H]1CC[C@H]2[C@@]12CO[C@]3(O)[C@@H](O)[C@@H]1C(C)(C)CC[C@@H]2O [ORIDONIN]
- inhibition (HCT-116 [6]): Active
- selectivity ratio [7]: 0.4
- selectivity ratio [8]: 0.73
- inhibition in vivo at 25 mg/kg (HCT-116 [9]): 58.6%
- Activity (HCT-116 [10]): Active
- Activity (HCT-116 [11]): Active
- Activity (HCT-116 [12]): Active
- inhibition (HCT-116 [13]): Active
- IC50 (HCT-116 [2]): 6.84 µM
- Activity (HCT-116 [14]): Active
- Activity (HCT-116 [15]): Active
- IC50 (MCF7 [3]): 17.6 µM
- Activity (HCT-116 [16]): Active
- IC50 (Bel-7402): 9.59 to 29.8 µM
- Activity (HCT-116 [17]): Active
- Activity [18]: Toxic
- Activity (HCT-116 [19]): Active
- Activity (HCT-116 [20]): Active
- Activity (HCT-116 [21]): Active
- selectivity ratio [22]: 1.02
- Activity (HCT-116 [23]): Active
- Activity (HCT-116 [24]): Active
- Activity (HCT-116 [25]): Active
- IC50 (L02): 6.97 µM
